{
  "source": "ChEMBL document CHEMBL4376875",
  "about": "“Synthesis and Biological Evaluation of B-Cell Lymphoma 6 Inhibitors of N-Phenyl-4-pyrimidinamine Derivatives Bearing Potent Activities against Tumor Growth” (J Med Chem, 2020)",
  "key": {"Toledo [1]": {"test_system": "Toledo", "assay": "Effect on CDKN1A mRNA expression in BCL6-negative human Toledo cells at 1.25 to 5 uM incubated for 24 hrs by RT-PCR analysis", "type": "functional, cell-based", "outline": "(§1)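 Toledo cells (BCL6-independent) were exposed to 1.25, 2.50 or 5.00 μM for 24 h, then mRNA was collected. Target-gene transcripts were quantified by real-time quantitative PCR against vehicle control.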"}, "Toledo [2]": {"test_system": "Toledo", "assay": "Effect on CD69 mRNA expression in BCL6-negative human Toledo cells at 1.25 to 5 uM incubated for 24 hrs by RT-PCR analysis", "type": "functional, cell-based", "outline": "as §1"}, "SUD4 [3]": {"test_system": "SUD4", "assay": "Antiproliferative activity against human SUDHL4 cells assessed as reduction in cell viability incubated for 72 hrs by CCK8 assay", "conditions": "SU-DHL-4, 72 h"}, "Farage [4]": {"test_system": "Farage", "assay": "Antiproliferative activity against human Farage cells assessed as reduction in cell viability incubated for 72 hrs by CCK8 assay"}, "OCI-Ly7": {"test_system": "OCI-Ly7", "assay": "Antiproliferative activity against human OCI-LY7 cells assessed as reduction in cell viability incubated for 72 hrs by CCK8 assay", "conditions": "OCI-Ly7, 72 h"}, "L02": {"test_system": "L02", "assay": "Cytotoxicity against human LO2 cells assessed as reduction in cell viability incubated for 72 hrs by CCK8 assay", "conditions": "L02, 72 h"}, "[5]": {"assay": "Cytotoxicity against HAF cells assessed as reduction in cell viability incubated for 72 hrs by CCK8 assay", "conditions": "Homo sapiens"}, "NCM460": {"test_system": "NCM460", "assay": "Cytotoxicity against human NCM460 cells assessed as reduction in cell viability incubated for 72 hrs by CCK8 assay", "conditions": "NCM460, 72 h"}, "SUD4 [6]": {"test_system": "SUD4", "assay": "Induction of apoptosis in human SUDHL4 cells assessed as late apoptotic cells at 2.5 uM incubated for 48 hrs by annexin V-FITC and propidium iodide staining based flow cytometry analysis (reference value: 1.39%)", "type": "functional"}, "SUD4 [7]": {"test_system": "SUD4", "assay": "Induction of apoptosis in human SUDHL4 cells assessed as early apoptotic cells at 2.5 uM incubated for 48 hrs by annexin V-FITC and propidium iodide staining based flow cytometry analysis (reference value: 2.62%)", "type": "functional"}, "Mus musculus [8]": {"test_system": "Mus musculus", "assay": "In vivo inhibition of GC formation in NP-CGG immunized C57BL/6 mouse assessed as proportion of Tfh cells (CXCR5+PD1+CD4+) at 10 mg/kg, iv administered 3 days once for 12 days starting from 2 days after NP-CGG addition by flow cytometry analysis (reference value: 2.25%)", "type": "functional", "set-up": "scale not given: the % may be the effect or the level left"}, "SUD4 [9]": {"test_system": "SUD4", "assay": "Antitumor activity against human SUDHL4 cells xenografted in SCID mouse assessed as reduction in tumor volume at 5 mg/kg, iv administered 3 days once for 15 days and measured every 3 days by caliper analysis", "type": "functional, organism-based", "outline": "(§2)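 Male SCID mice, 6 weeks old, received 1 × 10⁷ SUDHL4 cells s.c. At about 100 mm³, mice were randomized (n = 7) to vehicle (20% 2-hydroxypropyl-β-cyclodextrin) or 5 or 10 mg/kg every 3 days i.v. for 15 days. Body weight and caliper volume (L × W² × 0.52) were recorded every 3 days. At sacrifice, tissues were fixed in 4% paraformaldehyde and paraffin-embedded for H&E or Ki67 IHC. Tumor mRNA was assayed by qPCR.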"}, "[10]": {"assay": "Toxicity in SCID mouse xenografted with human SUDHL4 cells assessed as adverse effect on liver morphology at 5 to 10 mg/kg, iv administered 3 days once for 15 days by H and E staining analysis", "type": "organism-based", "conditions": "in vivo", "outline": "as §2"}, "[11]": {"assay": "Toxicity in SCID mouse xenografted with human SUDHL4 cells assessed as adverse effect on spleen morphology at 5 to 10 mg/kg, iv administered 3 days once for 15 days by H and E staining analysis", "type": "organism-based", "conditions": "in vivo", "outline": "as §2"}, "SUD4 [12]": {"test_system": "SUD4", "assay": "Antitumor activity against human SUDHL4 cells xenografted in SCID mouse assessed as reduction in Ki67 expression in tumor at 5 mg/kg, iv administered 3 days once for 15 days by Ki67-staining based immunohistochemistry", "type": "functional, organism-based", "outline": "as §2"}, "[13]": {"assay": "Metabolic stability in human liver assessed as intrinsic clearance", "type": "ADME, tissue-based", "conditions": "read-out: CLH", "outline": "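Incubation with human liver microsomes. Intrinsic clearance was scaled to liver using 45 mg microsomal protein per g liver and 20 g liver per kg body weight. Half-life was also determined.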"}, "[14]": {"assay": "Metabolic stability in human liver microsomes assessed as compound remaining measured after 60 mins", "type": "ADME, Microsome", "conditions": "read-out: Stability"}, "[15]": {"assay": "Protein binding in human plasma assessed as unbound fraction", "type": "ADME, cell-free", "outline": "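Human plasma protein binding was measured by a contract laboratory.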"}, "Farage [16]": {"test_system": "Farage", "conditions": "Homo sapiens, 0.25 to 2 uM"}, "Mus musculus [17]": {"species": "Mus musculus", "conditions": "C57BL/6, 10 mg/kg"}},
  "note": "The source made the active and inactive calls. No cut-off for these calls is given here.",
  "data": [
    {"compound": "COc1cc(Nc2nc(N3C[C@@H](C)N[C@@H](C)C3)ncc2F)ccc1NC(=O)c1ccc(C2=CCCC2)s1", "values": [
      {"measurement": "Activity", "setting": "Toledo [1]", "value": "inactive"},
      {"measurement": "Activity", "setting": "Toledo [2]", "value": "inactive"},
      {"measurement": "IC50", "setting": "SUD4 [3]", "value": 0.92, "unit": "µM"},
      {"measurement": "IC50", "setting": "Farage [4]", "value": 1.26, "unit": "µM"},
      {"measurement": "IC50", "setting": "OCI-Ly7", "value": 1.62, "unit": "µM"},
      {"measurement": "IC50", "setting": "L02", "value": 13.1, "unit": "µM"},
      {"measurement": "IC50", "setting": "[5]", "value": 26.4, "unit": "µM"},
      {"measurement": "IC50", "setting": "NCM460", "value": 32.4, "unit": "µM"},
      {"measurement": "Activity", "setting": "SUD4 [6]", "value": 67.3, "unit": "%"},
      {"measurement": "Activity", "setting": "SUD4 [7]", "value": 5.91, "unit": "%"},
      {"measurement": "Activity", "setting": "Mus musculus [8]", "value": 0.99, "unit": "%"},
      {"measurement": "Activity", "setting": "SUD4 [9]", "value": "Active"},
      {"measurement": "Activity", "setting": "[10]", "value": "Non-Toxic"},
      {"measurement": "Activity", "setting": "[11]", "value": "Non-Toxic"},
      {"measurement": "Activity", "setting": "SUD4 [12]", "value": "Active"},
      {"measurement": "CLint scaled", "setting": "[13]", "value": "< 38", "unit": "mL/min/kg"},
      {"measurement": "remaining at 1 h", "setting": "[14]", "value": 102, "unit": "%"},
      {"measurement": "fraction unbound", "setting": "[15]", "value": 0.076},
      {"measurement": "inhibition", "setting": "Farage [16]", "value": "inactive"},
      {"measurement": "inhibition", "setting": "Mus musculus [17]", "value": "Active"}
    ]}
  ]
}
